Assay results from different studies.
Each line is one published result; the experiments were not run side by side.
Target: Mitogen-activated protein kinase 10 (MAPK10, Homo sapiens, UniProt P53779)

SMILES | observed | method | tested at | remaining binding [%]
CN(C)c1nccc(-c2cnn3ncccc23)n1 | binding | – | 1 µM | 49
CCC(=O)N[C@H]1CC[C@@H](C(=O)N(C)c2ccc(-c3nc4ccccc4o3)cc2)C1 | cell-free assay | competition with immobilised ligand | 1 µM | 85
O=C(c1ccc(Nc2ncc(Cl)c(-c3cc4ccccc4s3)n2)cc1)N1CCC(N2CCCC2)CC1 | binding | competition with immobilised ligand | 1 µM | 5.8
COc1ncc2cc3ccccc3nc2c1C#N | cell-free assay | competition with immobilised ligand | 5 µM | 100
O=C(O)[C@@H]1[C@@H](Cn2nnc3ccccc3c2=O)CC[C@H]1C(=O)c1ccc(OCCC2CCOCC2)cc1 | cell-free assay | competition with immobilised ligand | 1 µM | 100
N[C@H]1CCN(c2nccc(-c3cnn4ncccc34)n2)C1 | binding | – | 1 µM | 60
O=C(NCCCN1CCOCC1)c1ccc(Nc2nccc(-c3cc4ccccc4s3)n2)cc1 | binding | competition with immobilised ligand | 1 µM | 15
O=C(N1CCS(=O)(=O)CC1)N1C[C@H](c2ccc(OC(F)(F)F)cc2)C[C@H](c2nc(C3CC3)no2)C1 | cell-free assay | competition with immobilised ligand | 1 µM | 79
O=C(NCC1CCOCC1)c1n[nH]cc1NC(=O)c1c(F)cccc1F | binding | competition with immobilised ligand | 1 µM | 31
COC(=O)Nc1nc2ccc(C(=O)c3ccccc3)cc2[nH]1 | cell-free assay | competition with immobilised ligand | 10 µM | 3
c1cnn2ncc(-c3ccnc(N4CCC45COC5)n3)c2c1 | binding | – | 1 µM | 27
CCOCCn1cc(C(=O)Nc2ccc(-n3nc(-c4cccnc4)cc3C(F)(F)F)cn2)ccc1=O | cell-free assay | competition with immobilised ligand | 1 µM | 100
CNC(=O)[C@@H]1CC[C@@H](n2c(-c3ccc4cnccc4c3)nc3ccc(C(=O)NCc4cccc(C(N)=O)c4)cc32)C1 | binding | competition with immobilised ligand | 1 µM | 84
N#Cc1ccccc1CSc1nnc2c(n1)[nH]c1ccccc12 | binding | competition with immobilised ligand | 10 µM | 100
Cc1ccc(-c2cnc([C@@]3(O)CC[C@H](C(=O)O)C(C)(C)C3)s2)cc1Nc1cccc(C(F)(F)F)n1 | binding | competition with immobilised ligand | 1 µM | 37.5
COc1ccnn2ncc(-c3ccnc(N(C)C)n3)c12 | binding | – | 1 µM | 80
CS(=O)(=O)NCC[C@H](NC(=O)c1cncc2c1cnn2-c1ccc(F)cc1)c1ccnc(S(C)(=O)=O)c1 | cell-free assay | competition with immobilised ligand | 1 µM | 100
C[C@@H]1CCN(c2nccc(-c3cnn4ncccc34)n2)C1 | binding | – | 1 µM | 34
O=C(c1ccc(Nc2ncc(Cl)c(-c3ccc(Cl)s3)n2)cc1)N1CCC(N2CCCC2)CC1 | binding | competition with immobilised ligand | 1 µM | 1.1
CCC(=N\O)/C(C)=C/c1ccc(F)cc1 | cell-free assay | competition with immobilised ligand | 1 µM | 100
C[C@@H]1CN(c2ccc3ncc(-c4ccc5[nH]nc(C6CC6)c5c4)n3n2)C[C@H](C)O1 | binding | competition with immobilised ligand | 0.5 µM | 52
CN(C)c1ncc(F)c(-c2cnn3ncccc23)n1 | binding | – | 1 µM | 73
COc1cnc(Nc2cccc(S(N)(=O)=O)c2)nc1N1CCN(c2ccccc2)C(=O)C1 | binding | competition with immobilised ligand | 1 µM | 63
CC(C)(C)c1ccc(-c2nc(CBr)nn2-c2cccc(O)c2)cc1 | cell-free assay | competition with immobilised ligand | 10 µM | 65
